Measured values reported in PMC4384654 (ChemMedChem, 2014).

What was measured:
[1] = In vitro rat plasma stability assay; format: in vitro ADME; settings: 37 °C, 1.0 μM
Procedure, shortened: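 Test compound at 1.0 µM final was incubated at 37 °C in rat plasma (prewarmed 30 min) containing 10% DMSO. Samples at 0, 30, 60, 120, 240, 360 and 420 min were quenched in cold CH3CN with 200 nM warfarin internal standard and centrifuged. Supernatant was quantified by LC-MS/MS (MRM). Internal-standard-normalised response was plotted over time. Run in triplicate.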

[2] = Aqueous kinetic solubility assay; format: physicochemical; settings: Phosphate buffered saline, pH 7.4, single determination
Procedure, shortened: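 Test compound from a 10 mM DMSO stock was added to PBS pH 7.4 at a target 250 µM (2.5% DMSO final). Shaken 24 h at 25 °C, then centrifuged. Supernatant was analysed by UPLC/MS with UV at 215 nm. Solubility = peak-area ratio against a 250 µM reference in 1:1 CH3CN-H2O × reference concentration × dilution factor.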

[3] = molecular target: T1, FAAH prepared from rat brain homogenates (Rattus norvegicus, UniProt P97612); experiment: In vitro rat FAAH radiometric assay; format: biochemical; settings: read-out: r-FAAH IC50; rat brain homogenate, mean ± SEM (n=3)
T1 sequence (P97612 1-579): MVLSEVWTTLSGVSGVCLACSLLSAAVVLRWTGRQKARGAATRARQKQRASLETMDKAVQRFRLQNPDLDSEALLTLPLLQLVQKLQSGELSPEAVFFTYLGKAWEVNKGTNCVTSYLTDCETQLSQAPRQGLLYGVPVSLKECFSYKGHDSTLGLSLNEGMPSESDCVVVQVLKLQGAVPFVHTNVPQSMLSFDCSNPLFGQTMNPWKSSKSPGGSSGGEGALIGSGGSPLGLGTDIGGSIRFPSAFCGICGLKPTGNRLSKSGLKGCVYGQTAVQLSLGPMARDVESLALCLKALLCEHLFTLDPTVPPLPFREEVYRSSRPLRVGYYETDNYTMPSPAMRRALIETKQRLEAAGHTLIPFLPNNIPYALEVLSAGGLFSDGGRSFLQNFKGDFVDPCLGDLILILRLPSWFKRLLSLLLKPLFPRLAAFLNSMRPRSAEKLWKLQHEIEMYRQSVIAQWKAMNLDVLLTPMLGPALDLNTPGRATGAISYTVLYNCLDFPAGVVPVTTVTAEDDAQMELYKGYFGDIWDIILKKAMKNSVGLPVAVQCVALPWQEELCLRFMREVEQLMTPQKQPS

[4] = In vitro mouse liver microsomes; format: in vitro ADME; settings: 5 μM compound, mean of three determinations
Procedure, shortened: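 Test compound at 5 µM (0.1% DMSO) was preincubated 15 min with 1.25 mg/mL mouse liver microsomes in 100 mM Tris-HCl pH 7.4. At time zero, NADP 1 mM, G6P 20 mM, MgCl2 2 mM and G6P dehydrogenase 2 Units were added; shaken at 37 °C. Samples at 0–60 min were quenched in acetonitrile with warfarin internal standard and analysed by LC-MS/MS (MRM). A no-cofactor control was sampled at the end.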

[5] = molecular target: T2, human FAAH-1 (Homo sapiens, UniProt O00519); experiment: In vitro human FAAH fluorescent assay; format: biochemical; settings: h-FAAH-1 vs r-FAAH
T2 sequence (O00519 1-579): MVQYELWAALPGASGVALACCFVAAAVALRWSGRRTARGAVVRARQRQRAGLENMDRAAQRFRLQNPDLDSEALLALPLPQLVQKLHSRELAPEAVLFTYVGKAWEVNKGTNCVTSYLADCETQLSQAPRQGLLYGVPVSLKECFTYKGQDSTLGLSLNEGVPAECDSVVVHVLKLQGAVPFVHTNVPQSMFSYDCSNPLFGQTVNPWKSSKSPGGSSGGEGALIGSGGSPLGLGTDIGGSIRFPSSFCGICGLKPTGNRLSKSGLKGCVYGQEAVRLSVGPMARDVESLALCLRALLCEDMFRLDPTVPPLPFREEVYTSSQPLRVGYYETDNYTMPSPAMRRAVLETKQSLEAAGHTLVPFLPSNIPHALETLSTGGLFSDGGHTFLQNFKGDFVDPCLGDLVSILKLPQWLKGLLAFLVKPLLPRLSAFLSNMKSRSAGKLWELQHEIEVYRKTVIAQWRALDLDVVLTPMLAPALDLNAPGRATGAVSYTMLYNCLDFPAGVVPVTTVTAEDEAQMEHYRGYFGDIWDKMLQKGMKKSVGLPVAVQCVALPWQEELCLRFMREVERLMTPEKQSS

[6] = molecular target: T3, purified rat MGL (Rattus norvegicus, UniProt Q8R431); experiment: MGL activity assay; format: biochemical; settings: tested at concentrations up to 100 μM (Figure S1)
T3 sequence (Q8R431 1-303): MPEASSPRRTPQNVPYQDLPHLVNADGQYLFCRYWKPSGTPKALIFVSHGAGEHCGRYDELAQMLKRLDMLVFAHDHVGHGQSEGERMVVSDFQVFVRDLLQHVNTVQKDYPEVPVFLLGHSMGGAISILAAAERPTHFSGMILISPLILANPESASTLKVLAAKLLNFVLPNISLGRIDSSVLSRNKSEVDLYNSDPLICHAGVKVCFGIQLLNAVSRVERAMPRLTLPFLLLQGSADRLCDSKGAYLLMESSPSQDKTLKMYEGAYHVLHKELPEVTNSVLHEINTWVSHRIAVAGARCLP

Plasma half-life [1] [min]	Kinetic sol. [2] [µM]	IC50 [3] [nM]	MLM Stab. half-life [4] [min]	Higher potency on h-FAAH-1 with respect to r-FAAH [5] [fold]	Compound	Inhibition of MGL activity [6]
62 ± 19	6	5.7 ± 1.2	<5	–	O=C(NC1CCCCC1)Oc1cccc(-c2ccccc2)c1 [Compound 1a, URB524, reference compound]	–
–	18	10.5 ± 2.9	5	3	COc1cc(Cn2cc(COC(=O)NC3CCCCC3)nn2)cc(OC)c1 [Compound 27, [1-[(3,5-dimethoxyphenyl)methyl]triazol-4-yl]methyl N-cyclohexylcarbamate]	None of the compounds inhibited MGL activity
–	174	3.9 ± 0.7	6	–	COc1cccc(Cn2cc(CNC(=O)OCc3cn(Cc4cccc(OC)c4)nn3)nn2)c1 [Compound 34b, [1-[(3-methoxyphenyl)methyl]triazol-4-yl]methyl N-[[1-[(3-methoxyphenyl)methyl]triazol-4-yl]methyl]carbamate]	None of the compounds inhibited MGL activity
–	152	5.8 ± 0.6	8	–	COc1ccc(Cn2cc(CNC(=O)OCc3cn(Cc4cccc(OC)c4)nn3)nn2)cc1 [Compound 40, [1-[(3-methoxyphenyl)methyl]triazol-4-yl]methyl N-[[1-[(4-methoxyphenyl)methyl]triazol-4-yl]methyl]carbamate]	None of the compounds inhibited MGL activity
